What was measured:
Format in all cases: functional
K562 = assay: Cytotoxicity against human K562 cells assessed as cell growth at 10 uM; conditions: Homo sapiens, K562; read-out: Activity
How it was run: (§1)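 Single-dose screen at 10 μM across the 60-cell-line panel. Cells grown in RPMI 1640 with 5% FBS and 2 mM L-glutamine, seeded at 5,000–40,000 cells/well according to doubling time, and treated 24 h later. Exposure lasted 48 h at 37 °C, 5% CO₂. Adherent cells were fixed with cold TCA, suspension cells were fixed settled, and both were stained with SRB and read at 515 nm. Growth % was recorded, with inhibition % = 100 − growth %.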

MOLT-4 = assay: Cytotoxicity against human MOLT4 cells assessed as cell growth at 10 uM; conditions: Homo sapiens, MOLT-4; read-out: Activity; how it was run: as §1
SR = assay: Cytotoxicity against human SR cells assessed as cell growth at 10 uM; how it was run: as §1
EKVX = assay: Cytotoxicity against human EKVX cells assessed as cell growth at 10 uM; conditions: Homo sapiens, EKVX; read-out: Activity
How it was run: (§2)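 Single-concentration screen at 10 μM across the 60-cell-line panel (nine tissue types); growth percentage recorded per cell line, with inhibition taken as 100 minus growth percentage.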

HOP-62 = assay: Cytotoxicity against human HOP62 cells assessed as cell growth at 10 uM; conditions: Homo sapiens, HOP-62; read-out: Activity; how it was run: as §2
NCI-H226 = assay: Cytotoxicity against human NCI-H226 cells assessed as cell growth at 10 uM; conditions: Homo sapiens, NCI-H226; read-out: Activity; how it was run: as §1
NCI-H23 = assay: Cytotoxicity against human NCI-H23 cells assessed as cell growth at 10 uM; conditions: Homo sapiens, NCI-H23; read-out: Activity; how it was run: as §1
NCI-H522 = assay: Cytotoxicity against human NCI-H522 cells assessed as cell growth at 10 uM; conditions: Homo sapiens, NCI-H522; read-out: Activity; how it was run: as §1
COLO 205 = assay: Cytotoxicity against human COLO205 cells assessed as cell growth at 10 uM; conditions: Homo sapiens, COLO 205; read-out: Activity; how it was run: as §2
HCC 2998 = assay: Cytotoxicity against human HCC2998 cells assessed as cell growth at 10 uM; conditions: Homo sapiens, HCC 2998; read-out: Activity; how it was run: as §2
HCT-116 = assay: Cytotoxicity against human HCT116 cells assessed as cell growth at 10 uM; conditions: Homo sapiens, HCT-116; read-out: Activity; how it was run: as §2
HCT-15 = assay: Cytotoxicity against human HCT15 cells assessed as cell growth at 10 uM; conditions: Homo sapiens, HCT-15; read-out: Activity; how it was run: as §2
HT-29 = assay: Cytotoxicity against human HT-29 cells assessed as cell growth at 10 uM; conditions: Homo sapiens, HT-29; read-out: Activity; how it was run: as §2
SW-620 = assay: Cytotoxicity against human SW620 cells assessed as cell growth at 10 uM; conditions: Homo sapiens, SW-620; read-out: Activity; how it was run: as §1
SF-268 = assay: Cytotoxicity against human SF268 cells assessed as cell growth at 10 uM; conditions: Homo sapiens, SF-268; read-out: Activity; how it was run: as §1
SF-295 = assay: Cytotoxicity against human SF295 cells assessed as cell growth at 10 uM; how it was run: as §1
SF-539 = assay: Cytotoxicity against human SF539 cells assessed as cell growth at 10 uM; conditions: Homo sapiens, SF-539; read-out: Activity; how it was run: as §1
SNB-75 = assay: Cytotoxicity against human SNB75 cells assessed as cell growth at 10 uM; conditions: Homo sapiens, SNB-75; read-out: Activity; how it was run: as §1
U-251 = assay: Cytotoxicity against human U251 cells assessed as cell growth at 10 uM; conditions: Homo sapiens, U-251; read-out: Activity; how it was run: as §1
LOX IMVI = assay: Cytotoxicity against human LOXIMVI cells assessed as cell growth at 10 uM; how it was run: as §1
Malme-3M = assay: Cytotoxicity against human MALME-3M cells assessed as cell growth at 10 uM; how it was run: as §1
SK-MEL-28 = assay: Cytotoxicity against human SK-MEL-28 cells assessed as cell growth at 10 uM; how it was run: as §1
UACC-257 = assay: Cytotoxicity against human UACC257 cells assessed as cell growth at 10 uM; how it was run: as §1
OVCAR-3 = assay: Cytotoxicity against human OVCAR-3 cells assessed as cell growth at 10 uM; how it was run: as §1
OVCAR-4 = assay: Cytotoxicity against human OVCAR4 cells assessed as cell growth at 10 uM; how it was run: as §1
OVCAR-8 = assay: Cytotoxicity against human OVCAR8 cells assessed as cell growth at 10 uM; how it was run: as §1
NCI/ADR-RES = assay: Cytotoxicity against human NCI/ADR-RES cells assessed as cell growth at 10 uM; how it was run: as §1
SK-OV-3 = assay: Cytotoxicity against human SKOV3 cells assessed as cell growth at 10 uM; how it was run: as §1
ACHN = assay: Cytotoxicity against human ACHN cells assessed as cell growth at 10 uM; how it was run: as §2
CAKI-1 = assay: Cytotoxicity against human Caki1 cells assessed as cell growth at 10 uM; how it was run: as §2
TK-10 = assay: Cytotoxicity against human TK10 cells assessed as cell growth at 10 uM; how it was run: as §1
UO-31 = assay: Cytotoxicity against human UO31 cells assessed as cell growth at 10 uM; how it was run: as §1
PC-3 = assay: Cytotoxicity against human PC3 cells assessed as cell growth at 10 uM; how it was run: as §1
DU-145 = assay: Cytotoxicity against human DU145 cells assessed as cell growth at 10 uM; how it was run: as §2
MCF7 = assay: Cytotoxicity against human MCF7 cells assessed as cell growth at 10 uM; how it was run: as §1
MDA-MB-231 = assay: Cytotoxicity against human MDA-MB-231 cells assessed as cell growth at 10 uM; how it was run: as §1
BT-549 = assay: Cytotoxicity against human BT549 cells assessed as cell growth at 10 uM; how it was run: as §2
MDA-MB-468 = assay: Cytotoxicity against human MDA-MB-468 cells assessed as cell growth at 10 uM; how it was run: as §1
[1] = Growth inhibition of human NCI60 cells at 10 uM after 48 hrs by sulforhodamine B assay relative to control; conditions: Homo sapiens, NCI60, 48 h; read-out: GI
How it was run: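 Single 10 µM dose across the 60-line panel for 48 h, with the same culture, TCA fixation and SRB 515 nm read-out. Inhibition % = 100 − growth %, given as the mean over the 60 cell lines.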

Structure (SMILES): CC(=O)c1ccccc1-c1ccc(-c2ccnc(NC(=O)Nc3cc(C(F)(F)F)cc(C(F)(F)F)c3)n2)cn1
- growth at 10 µM (K562): 90.8%
- growth at 10 µM (MOLT-4): 88.3%
- Activity (SR): 19.97%
- growth at 10 µM (EKVX): 91%
- growth at 10 µM (HOP-62): 95.6%
- growth at 10 µM (NCI-H226): 98.6%
- growth at 10 µM (NCI-H23): 99.8%
- growth at 10 µM (NCI-H522): 90.1%
- growth at 10 µM (COLO 205): 90.9%
- growth at 10 µM (HCC 2998): 105%
- growth at 10 µM (HCT-116): 69.9%
- growth at 10 µM (HCT-15): 93.2%
- growth at 10 µM (HT-29): 96.3%
- growth at 10 µM (SW-620): 81.8%
- growth at 10 µM (SF-268): 94.4%
- Activity (SF-295): 110.95%
- growth at 10 µM (SF-539): 87%
- growth at 10 µM (SNB-75): 72%
- growth at 10 µM (U-251): 85.1%
- Activity (LOX IMVI): 65.57%
- Activity (Malme-3M): 105.41%
- Activity (SK-MEL-28): 109.71%
- Activity (UACC-257): 92.59%
- Activity (OVCAR-3): 126.52%
- Activity (OVCAR-4): -18.53%
- Activity (OVCAR-8): 83.37%
- Activity (NCI/ADR-RES): 87.74%
- Activity (SK-OV-3): 91.88%
- Activity (ACHN): 88.77%
- Activity (CAKI-1): 81.28%
- Activity (TK-10): 102.3%
- Activity (UO-31): 76.28%
- Activity (PC-3): 74.12%
- Activity (DU-145): 91.19%
- Activity (MCF7): 75.33%
- Activity (MDA-MB-231): 83.21%
- Activity (BT-549): 90.06%
- Activity (MDA-MB-468): 81.95%
- inhibition of growth at 10 µM [1]: 11.3%

Structure (SMILES): CC(=O)c1ccccc1-c1ccc(-c2ccnc(NC(=O)Nc3cc(N4CCOCC4)cc(C(F)(F)F)c3)n2)cn1
- growth at 10 µM (K562): 83.3%
- growth at 10 µM (MOLT-4): 87.1%
- growth at 10 µM (SR; Homo sapiens, SR, read-out: Activity): 86.2%
- growth at 10 µM (EKVX): 88.2%
- growth at 10 µM (HOP-62): 7.86%
- growth at 10 µM (NCI-H226): 39.4%
- growth at 10 µM (NCI-H23): 58.5%
- growth at 10 µM (NCI-H522): 60.2%
- growth at 10 µM (COLO 205): 85.7%
- growth at 10 µM (HCC 2998): 106%
- growth at 10 µM (HCT-116): 63%
- growth at 10 µM (HCT-15): 84.2%
- growth at 10 µM (HT-29): 33.1%
- growth at 10 µM (SW-620): 90.5%
- growth at 10 µM (SF-268): 63.9%
- growth at 10 µM (SF-295; Homo sapiens, SF-295, read-out: Activity): 74.8%
- growth at 10 µM (SF-539): 44.3%
- growth at 10 µM (SNB-75): 8.55%
- growth at 10 µM (U-251): 56.4%
- growth at 10 µM (LOX IMVI; Homo sapiens, LOX IMVI, read-out: Activity): 44.7%
- growth at 10 µM (Malme-3M; Homo sapiens, Malme-3M, read-out: Activity): 24.8%
- growth at 10 µM (SK-MEL-28; Homo sapiens, SK-MEL-28, read-out: Activity): -74.8%
- growth at 10 µM (UACC-257; Homo sapiens, UACC-257, read-out: Activity): 65.1%
- growth at 10 µM (OVCAR-3; Homo sapiens, OVCAR-3, read-out: Activity): 123%
- growth at 10 µM (OVCAR-4; Homo sapiens, OVCAR-4, read-out: Activity): 27.5%
- growth at 10 µM (OVCAR-8; Homo sapiens, OVCAR-8, read-out: Activity): 43%
- growth at 10 µM (NCI/ADR-RES; Homo sapiens, NCI/ADR-RES, read-out: Activity): 58.1%
- growth at 10 µM (SK-OV-3; Homo sapiens, SK-OV-3, read-out: Activity): 71.5%
- growth at 10 µM (ACHN; Homo sapiens, ACHN, read-out: Activity): 45.7%
- growth at 10 µM (CAKI-1; Homo sapiens, CAKI-1, read-out: Activity): 83.5%
- growth at 10 µM (TK-10; Homo sapiens, TK-10, read-out: Activity): 47.8%
- growth at 10 µM (UO-31; Homo sapiens, UO-31, read-out: Activity): 92.1%
- growth at 10 µM (PC-3; Homo sapiens, PC-3, read-out: Activity): 71.3%
- growth at 10 µM (DU-145; Homo sapiens, DU-145, read-out: Activity): 45.3%
- growth at 10 µM (MCF7; Homo sapiens, MCF7, read-out: Activity): 75%
- growth at 10 µM (MDA-MB-231; Homo sapiens, MDA-MB-231, read-out: Activity): 30.1%
- growth at 10 µM (BT-549; Homo sapiens, BT-549, read-out: Activity): 51.7%
- growth at 10 µM (MDA-MB-468; Homo sapiens, MDA-MB-468, read-out: Activity): 82.1%
- inhibition of growth at 10 µM [1]: 38.4%

Reference: ChEMBL document CHEMBL1165943, “Design and synthesis of new anticancer pyrimidines with multiple-kinase inhibitory effect” (Bioorg Med Chem, 2010)
